Converted amounts (≈) assume the structure as drawn.
Tests used:
Format in all cases: functional
Staphylococcus aureus [1] = test: Antibacterial activity against erythromycin-susceptible Staphylococcus aureus by agar microdilution method
Outline: (§1)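 Strains from an in-house culture collection (Pliva Research Institute). MIC determined by agar microdilution following NCCLS standards and reported in μg/mL. Erythromycin-susceptible strains are listed as Ery-S; the panel also includes inducibly resistant (iMLS), constitutively resistant (MLSB) and efflux-resistant (M) strains.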

Staphylococcus aureus [2] = test: Antibacterial activity against macrolide lincosamide- streptogramin B inducibly-resistant Staphylococcus aureus by agar microdilution method
Outline: (§2)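 Agar microdilution MIC following NCCLS standards; strains taken from the Pliva Research Institute culture collection. Panel grouped by phenotype: erythromycin-susceptible, inducibly MLS-resistant (iMLS), constitutively MLSB-resistant and efflux-resistant (M). Azithromycin, telithromycin and cethromycin tested alongside as references. MIC reported in μg/mL.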

Staphylococcus aureus [3] = test: Antibacterial activity against macrolide lincosamide- streptogramin B-resistant Staphylococcus aureus by agar microdilution method; outline: as §2
Streptococcus pneumoniae [4] = test: Antibacterial activity against erythromycin-susceptible Streptococcus pneumoniae by agar microdilution method; outline: as §1
Streptococcus pneumoniae [5] = test: Antibacterial activity against macrolide lincosamide- streptogramin B inducibly-resistant Streptococcus pneumoniae by agar microdilution method; outline: as §2
Streptococcus pneumoniae [6] = test: Antibacterial activity against efflux-resistant Streptococcus pneumoniae by agar microdilution method; outline: as §2
Streptococcus pyogenes [7] = test: Antibacterial activity against erythromycin-susceptible Streptococcus pyogenes by agar microdilution method; outline: as §1
Streptococcus pyogenes [8] = test: Antibacterial activity against macrolide lincosamide- streptogramin B inducibly-resistant Streptococcus pyogenes by agar microdilution method; outline: as §2
Streptococcus pyogenes [9] = test: Antibacterial activity against efflux-resistant Streptococcus pyogenes by agar microdilution method; outline: as §2
Haemophilus influenzae = test: Antibacterial activity against Haemophilus influenzae by agar microdilution method; outline: as §1

`CC[C@H]1OC(=O)[C@H](C)C(=O)[C@H](C)[C@@H](O[C@@H]2O[C@H](C)C[C@H](N(C)C)[C@H]2O)[C@](C)(OC)C[C@@H](C)C(=O)[C@H](C)[C@H]2C(NC(=O)CCc3ccccc3)C(=O)O[C@@]21C` (stereo not given in full) was tested, and the MIC (Staphylococcus aureus [1]) was 4 µg/mL (≈ 5.27 µM), the MIC (Staphylococcus aureus [2]) was 8 µg/mL (≈ 10.5 µM) and the MIC (Staphylococcus aureus [3]) was > 64 µg/mL. The MIC (Streptococcus pneumoniae [4]) was ≤ 0.125 µg/mL, the MIC (Streptococcus pneumoniae [5]) was 16 µg/mL (≈ 21.1 µM) and the MIC (Streptococcus pneumoniae [6]) was 4 µg/mL (≈ 5.27 µM). For the same compound, the MIC (Streptococcus pyogenes [7]) was 0.5 µg/mL (≈ 0.659 µM), the MIC (Streptococcus pyogenes [8]) was 16 µg/mL (≈ 21.1 µM) and the MIC (Streptococcus pyogenes [9]) was 8 µg/mL (≈ 10.5 µM). It also gave an MIC (Haemophilus influenzae) of 16 µg/mL (≈ 21.1 µM).
In the case of `CC[C@H]1OC(=O)[C@H](C)C(=O)[C@H](C)[C@@H](O[C@@H]2O[C@H](C)C[C@H](N(C)C)[C@H]2O)[C@](C)(OC)C[C@@H](C)C(=O)[C@H](C)[C@H]2C(N)C(=O)O[C@@]21C` (stereo not given in full), the MIC (Staphylococcus aureus [1]) is reported as 1 µg/mL (≈ 1.6 µM), the MIC (Staphylococcus aureus [2]) is reported as 32 µg/mL (≈ 51.1 µM) and the MIC (Staphylococcus aureus [3]) is reported as > 64 µg/mL. For the same compound, the MIC (Streptococcus pneumoniae [4]) was ≤ 0.125 µg/mL, the MIC (Streptococcus pneumoniae [5]) was > 64 µg/mL and the MIC (Streptococcus pneumoniae [6]) was 8 µg/mL (≈ 12.8 µM). The MIC (Streptococcus pyogenes [7]) was 2 µg/mL (≈ 3.19 µM), the MIC (Streptococcus pyogenes [8]) was > 64 µg/mL and the MIC (Streptococcus pyogenes [9]) was 8 µg/mL (≈ 12.8 µM). The MIC (Haemophilus influenzae) was > 64 µg/mL.
`CC[C@H]1OC(=O)[C@H](C)C(=O)[C@H](C)[C@@H](O[C@@H]2O[C@H](C)C[C@H](N(C)C)[C@H]2O)[C@](C)(OC)C[C@@H](C)C(=O)[C@H](C)[C@H]2C(NC(=O)CCc3cnc4ccccc4c3)C(=O)O[C@@]21C` (stereo not given in full) was tested, and the MIC (Staphylococcus aureus [1]) was 1 µg/mL (≈ 1.23 µM), the MIC (Staphylococcus aureus [2]) was 1 µg/mL (≈ 1.23 µM) and the MIC (Staphylococcus aureus [3]) was > 64 µg/mL. For the same compound, the MIC (Streptococcus pneumoniae [4]) was ≤ 0.125 µg/mL, the MIC (Streptococcus pneumoniae [5]) was 1 µg/mL (≈ 1.23 µM) and the MIC (Streptococcus pneumoniae [6]) was 0.5 µg/mL (≈ 0.617 µM). The MIC (Streptococcus pyogenes [7]) was ≤ 0.125 µg/mL, the MIC (Streptococcus pyogenes [8]) was 1 µg/mL (≈ 1.23 µM) and the MIC (Streptococcus pyogenes [9]) was 2 µg/mL (≈ 2.47 µM). For the same compound, the MIC (Haemophilus influenzae) was 4 µg/mL (≈ 4.94 µM).
For `CC[C@H]1OC(=O)[C@H](C)C(=O)[C@H](C)[C@@H](O[C@@H]2O[C@H](C)C[C@H](N(C)C)[C@H]2O)[C@](C)(OC)C[C@@H](C)C(=O)[C@H](C)[C@H]2C(NC(=O)CSc3cnc4ccccc4n3)C(=O)O[C@@]21C` (stereo not given in full), the MIC (Staphylococcus aureus [1]) was ≤ 0.125 µg/mL, the MIC (Staphylococcus aureus [2]) was 0.25 µg/mL (≈ 0.302 µM) and the MIC (Staphylococcus aureus [3]) was > 64 µg/mL. The MIC (Streptococcus pneumoniae [4]) was ≤ 0.06 µg/mL, the MIC (Streptococcus pneumoniae [5]) was ≤ 0.125 µg/mL and the MIC (Streptococcus pneumoniae [6]) was 0.25 µg/mL (≈ 0.302 µM). For the same compound, the MIC (Streptococcus pyogenes [7]) was ≤ 0.06 µg/mL, the MIC (Streptococcus pyogenes [8]) was 0.25 µg/mL (≈ 0.302 µM) and the MIC (Streptococcus pyogenes [9]) was 0.25 µg/mL (≈ 0.302 µM). For the same compound, the MIC (Haemophilus influenzae) was 0.5 µg/mL (≈ 0.603 µM).
With `CC[C@H]1OC(=O)[C@H](C)C(=O)[C@H](C)[C@@H](O[C@@H]2O[C@H](C)C[C@H](N(C)C)[C@H]2O)[C@](C)(OC)C[C@@H](C)C(=O)[C@H](C)[C@H]2C(NC(=O)CNC(=O)CSc3cnc4ccccc4n3)C(=O)O[C@@]21C` (stereo not given in full) the MIC (Staphylococcus aureus [1]) was ≤ 0.125 µg/mL, the MIC (Staphylococcus aureus [2]) was 0.25 µg/mL (≈ 0.282 µM) and the MIC (Staphylococcus aureus [3]) was > 64 µg/mL. The MIC (Streptococcus pneumoniae [4]) was 0.25 µg/mL (≈ 0.282 µM), the MIC (Streptococcus pneumoniae [5]) was 0.5 µg/mL (≈ 0.564 µM) and the MIC (Streptococcus pneumoniae [6]) was 0.5 µg/mL (≈ 0.564 µM). It also gave an MIC (Streptococcus pyogenes [7]) of 0.25 µg/mL (≈ 0.282 µM), an MIC (Streptococcus pyogenes [8]) of 1 µg/mL (≈ 1.13 µM) and an MIC (Streptococcus pyogenes [9]) of 0.5 µg/mL (≈ 0.564 µM). The MIC (Haemophilus influenzae) was 2 µg/mL (≈ 2.26 µM).
With `CC[C@H]1OC(=O)[C@H](C)C(=O)[C@H](C)[C@@H](O[C@@H]2O[C@H](C)C[C@H](N(C)C)[C@H]2O)[C@](C)(OC)C[C@@H](C)C(=O)[C@H](C)[C@H]2C(NC(=O)CCc3ccccn3)C(=O)O[C@@]21C` (stereo not given in full) the MIC (Staphylococcus aureus [1]) was 4 µg/mL (≈ 5.26 µM), the MIC (Staphylococcus aureus [2]) was 4 µg/mL (≈ 5.26 µM) and the MIC (Staphylococcus aureus [3]) was > 64 µg/mL. For the same compound, the MIC (Streptococcus pneumoniae [4]) was ≤ 0.125 µg/mL, the MIC (Streptococcus pneumoniae [5]) was 2 µg/mL (≈ 2.63 µM) and the MIC (Streptococcus pneumoniae [6]) was 2 µg/mL (≈ 2.63 µM). The MIC (Streptococcus pyogenes [7]) was ≤ 0.125 µg/mL, the MIC (Streptococcus pyogenes [8]) was 32 µg/mL (≈ 42.1 µM) and the MIC (Streptococcus pyogenes [9]) was 4 µg/mL (≈ 5.26 µM). It also gave an MIC (Haemophilus influenzae) of 16 µg/mL (≈ 21.1 µM).
With `CC[C@H]1OC(=O)[C@H](C)C(=O)[C@H](C)[C@@H](O[C@@H]2O[C@H](C)C[C@H](N(C)C)[C@H]2O)[C@](C)(OC)C[C@@H](C)C(=O)[C@H](C)[C@H]2C(NC(=O)CCc3cnc4c(OC)cccc4c3)C(=O)O[C@@]21C` (stereo not given in full) the MIC (Staphylococcus aureus [1]) was 0.5 µg/mL (≈ 0.595 µM), the MIC (Staphylococcus aureus [2]) was 1 µg/mL (≈ 1.19 µM) and the MIC (Staphylococcus aureus [3]) was > 64 µg/mL. For the same compound, the MIC (Streptococcus pneumoniae [4]) was ≤ 0.125 µg/mL, the MIC (Streptococcus pneumoniae [5]) was 0.25 µg/mL (≈ 0.298 µM) and the MIC (Streptococcus pneumoniae [6]) was 0.25 µg/mL (≈ 0.298 µM). The MIC (Streptococcus pyogenes [7]) was ≤ 0.125 µg/mL, the MIC (Streptococcus pyogenes [8]) was 0.5 µg/mL (≈ 0.595 µM) and the MIC (Streptococcus pyogenes [9]) was 0.25 µg/mL (≈ 0.298 µM). The MIC (Haemophilus influenzae) was 1 µg/mL (≈ 1.19 µM).
`CC[C@H]1OC(=O)[C@H](C)C(=O)[C@H](C)[C@@H](O[C@@H]2O[C@H](C)C[C@H](N(C)C)[C@H]2O)[C@](C)(OC)C[C@@H](C)C(=O)[C@H](C)[C@H]2C(NC(=O)CCc3ccncc3)C(=O)O[C@@]21C` (stereo not given in full) was tested, and the MIC (Staphylococcus aureus [1]) was 4 µg/mL (≈ 5.26 µM), the MIC (Staphylococcus aureus [2]) was 8 µg/mL (≈ 10.5 µM) and the MIC (Staphylococcus aureus [3]) was > 64 µg/mL. The MIC (Streptococcus pneumoniae [4]) was ≤ 0.125 µg/mL, the MIC (Streptococcus pneumoniae [5]) was 16 µg/mL (≈ 21.1 µM) and the MIC (Streptococcus pneumoniae [6]) was 8 µg/mL (≈ 10.5 µM). The MIC (Streptococcus pyogenes [7]) was ≤ 0.125 µg/mL, the MIC (Streptococcus pyogenes [8]) was 2 µg/mL (≈ 2.63 µM) and the MIC (Streptococcus pyogenes [9]) was 2 µg/mL (≈ 2.63 µM). For the same compound, the MIC (Haemophilus influenzae) was 2 µg/mL (≈ 2.63 µM).
With `CC[C@H]1OC(=O)[C@H](C)C(=O)[C@H](C)[C@@H](O[C@@H]2O[C@H](C)C[C@H](N(C)C)[C@H]2O)[C@](C)(OC)C[C@@H](C)C(=O)[C@H](C)[C@H]2C(NC(=O)CCCCc3cnc4c(OC)cccc4c3)C(=O)O[C@@]21C` (stereo not given in full) the MIC (Staphylococcus aureus [1]) was 1 µg/mL (≈ 1.15 µM), the MIC (Staphylococcus aureus [2]) was 1 µg/mL (≈ 1.15 µM) and the MIC (Staphylococcus aureus [3]) was > 64 µg/mL. The MIC (Streptococcus pneumoniae [4]) was ≤ 0.125 µg/mL, the MIC (Streptococcus pneumoniae [5]) was 2 µg/mL (≈ 2.3 µM) and the MIC (Streptococcus pneumoniae [6]) was 4 µg/mL (≈ 4.61 µM). For the same compound, the MIC (Streptococcus pyogenes [7]) was ≤ 0.125 µg/mL, the MIC (Streptococcus pyogenes [8]) was 4 µg/mL (≈ 4.61 µM) and the MIC (Streptococcus pyogenes [9]) was 4 µg/mL (≈ 4.61 µM). For the same compound, the MIC (Haemophilus influenzae) was 16 µg/mL (≈ 18.4 µM).
